Source: ChEMBL document CHEMBL1138362, “Dihydro-alkylthio-benzyl-oxopyrimidines as inhibitors of reverse transcriptase: synthesis and rationalization of the biological data on both wild-type enzyme and relevant clinical mutants” (J Med Chem, 2007)

Tests used:
[1] = system: Human immunodeficiency virus 1; test: Antiviral activity against HIV1 with reverse transcriptase Y188L mutation in MT4 cells after 5 days by MTT method; format: functional, organism-based; details: Human immunodeficiency virus 1, MT4, 120 h
In short: (§1)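 MT-4 cells from the NIH AIDS Reagent Program were infected with mutant HIV-1 (K103N or Y188L, from the MRC Centralised Facility) in the presence of graded drug concentrations. Mock-infected cells were used for cytotoxicity. Viable cells were counted by MTT colorimetry at day 5 post-infection.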

[2] = system: Human immunodeficiency virus 1; test: Antiviral activity against wild type HIV1 NL4-3 in MT4 cells after 5 days by MTT method; format: functional, organism-based; details: Human immunodeficiency virus 1, NL4-3, MT4, 120 h
In short: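 MT-4 lymphoid cells, infected with HIV-1 or mock-infected (for cytotoxicity), held with a range of drug concentrations; viable cells scored at day 5 post-infection by tetrazolium (MTT) colorimetry.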

[3] = system: Human immunodeficiency virus 1; test: Antiviral activity against HIV1 with reverse transcriptase Y181C mutation in MT4 cells after 5 days by MTT method; format: functional, organism-based; details: Human immunodeficiency virus 1, MT4, 120 h
[4] = system: Human immunodeficiency virus 1; test: Antiviral activity against HIV1 with reverse transcriptase K103N mutation in MT4 cells after 5 days by MTT method; format: functional, organism-based; details: Human immunodeficiency virus 1, MT4, 120 h; in short: as §1
[5] = molecular target: Human immunodeficiency virus type 1 reverse transcriptase (Human immunodeficiency virus 1) (UniProt Q72547); test: Antiviral activity against wild type HIV1 reverse transcriptase
[6] = system: Human immunodeficiency virus 1 [K103N]; test: Antiviral activity against HIV1 reverse transcriptase K103N mutant
[7] = system: Human immunodeficiency virus type 1 reverse transcriptase (Human immunodeficiency virus 1), Q72547 [Y181I]; test: Antiviral activity against HIV1 reverse transcriptase Y181I mutant
[8] = system: Human immunodeficiency virus 1; test: Antiviral activity against HIV1 with reverse transcriptase IRLL98 mutation in MT4 cells after 5 days by MTT method relative to wild type NL4-3; format: functional

| Compound | EC50 [1] [µM] | EC50 [2] [nM] | EC50 [3] [µM] | EC50 [4] [µM] | ID50 [5] [µM] | ID50 [6] [µM] | ID50 [7] [µM] | Fold change [8] |
| --- | --- | --- | --- | --- | --- | --- | --- | --- |
| CCc1c(Cc2c(F)cccc2F)nc(SCc2ccc(C#N)cc2)[nH]c1=O | > 63 | 75 | 1.33 | 7.78 | 0.17 | 7.5 | > 20 | 45.3 |
| Cc1cn([C@H]2C[C@H](N=[N+]=[N-])[C@@H](CO)O2)c(=O)[nH]c1=O [ZIDOVUDINE] |  |  |  |  |  |  |  | 3 |
| Cc1c(Cc2c(Cl)cccc2Cl)nc(SCC(=O)c2ccc(C#N)cc2)[nH]c1=O | > 56.3 | 1080 | 1.31 | 12.2 | 0.2 | > 20 | > 20 | 3.2 |
| O=C1Nc2ccc(Cl)cc2C(C#CC2CC2)(C(F)(F)F)O1 (single isomer, unassigned) [EFAVIRENZ] |  |  |  |  |  |  |  | 300 |
| Cc1c(Cc2c(F)cccc2F)nc(SCc2ccc3c(c2)OCO3)[nH]c1=O | > 62.2 | 150 | 1.32 | 10.2 | > 20 | > 20 | > 20 | 1.8 |
| CCc1c(Cc2c(Cl)cccc2Cl)nc(SCc2ccc(C#N)cc2)[nH]c1=O | > 58.1 | 44 | 3.05 | 8.84 | 0.1 | > 20 | > 20 | 194 |
| Cc1c(Cc2ccc(C#N)cc2)nc(SCc2ccc([N+](=O)[O-])cc2)[nH]c1=O | > 26.4 | > 26400 | > 26.4 | > 26.4 | > 20 | > 20 | > 20 |  |
| CCc1c(Cc2c(Cl)cccc2Cl)nc(SCc2ccc([N+](=O)[O-])cc2)[nH]c1=O | > 55.6 | 66.6 | 1.58 | > 55.6 | 0.075 | > 20 | > 20 |  |
| COc1ccc(CSc2nc(Cc3c(F)cccc3F)c(C)c(=O)[nH]2)cc1OC | > 39.7 | 200 | 0.74 | 9.33 | 0.5 | > 20 | > 20 | 1.5 |
| Cc1c(C(C)c2c(F)cccc2F)nc(SCc2ccc(C#N)cc2)[nH]c1=O (centres undefined) | 0.68 | 7.8 | 1.55 | 0.73 | 0.01 | 0.7 | > 20 |  |
| CCCCc1ccc(CSc2nc(Cc3ccc(C#N)cc3)c(C)c(=O)[nH]2)cc1 | > 79.9 | 4570 | > 79.9 | > 79.9 | > 20 | > 20 | > 20 |  |
| COc1ccc(CSc2nc(C(C)c3c(F)cccc3F)c(C)c(=O)[nH]2)cc1 (centres undefined) | 0.95 | 0.025 | 0.3 | 0.55 | 0.003 | 45 | > 20 |  |
| COc1ccc(CCSc2nc(Cc3c(F)cccc3F)c(C)c(=O)[nH]2)cc1 | 8.53 | 4.9 | 6.34 | 4.13 | 0.029 | 3.5 | > 20 |  |
| CCC(c1nc(SCc2ccc(OC)cc2)[nH]c(=O)c1C)c1c(F)cccc1F (centres undefined) | 1.46 | 1.9 | 5.02 | 6.13 | 0.047 | > 20 | > 20 |  |
| COc1ccc(C#CCSc2nc(C(C)c3c(Cl)cccc3Cl)c(C)c(=O)[nH]2)cc1 (centres undefined) | 24.8 | 500 | 33.5 | > 54.5 | 0.005 | > 20 | > 20 |  |
| COc1ccc(/C=C/CSc2nc(C(C)c3c(Cl)cccc3Cl)c(C)c(=O)[nH]2)cc1 (centres undefined) | 1.26 | 9 | 3.6 | 2.47 | 0.018 | > 20 | > 20 |  |
| COc1ccc(/C=C/Sc2nc(C(C)c3c(Cl)cccc3Cl)c(C)c(=O)[nH]2)cc1 (centres undefined) | > 55.9 | 16200 | > 55.9 | > 55.9 | 0.02 | > 20 | > 20 |  |

| Compound | EC50 [1] [µM] | EC50 [2] [nM] | EC50 [3] [µM] | EC50 [4] [µM] | ID50 [5] [µM] | ID50 [6] [µM] | ID50 [7] [µM] | Fold change [8] |
| --- | --- | --- | --- | --- | --- | --- | --- | --- |
| COc1ccc(/C=C/Sc2nc(Cc3c(Cl)cccc3Cl)c(C)c(=O)[nH]2)cc1 | > 57.7 | > 57700 | > 57.7 | > 57.7 | 1.98 | > 20 | > 20 |  |
| CCc1c(C(C)c2c(F)cccc2F)nc(SC/C=C/c2ccc([N+](=O)[O-])cc2)[nH]c1=O (centres undefined) | 1.94 | 0.4 | > 5.75 | > 5.75 | 0.009 | > 20 | > 20 |  |
| COc1ccc(COCCSc2nc(Cc3c(F)cccc3F)c(C)c(=O)[nH]2)cc1 | > 55.9 | 1200 | > 55.9 | > 55.9 | 0.197 | > 20 | > 20 |  |
| Cc1ccnc2c1NC(=O)c1cccnc1N2C1CC1 [NEVIRAPINE] |  |  |  |  |  |  |  | 144 |
| COc1ccc(/C=C/CSc2nc(Cc3c(F)cccc3F)c(C)c(=O)[nH]2)cc1 | > 3.93 | 43 | > 3.93 | > 3.93 | 0.25 | > 20 | > 20 |  |
| Cc1c(C(C)c2c(F)cccc2F)nc(SC/C=C/c2ccc([N+](=O)[O-])cc2)[nH]c1=O (centres undefined) | > 11.3 | 140 | > 11.3 | > 11.3 | 0.283 | > 20 | > 20 |  |
| CCc1c(Cc2c(F)cccc2F)nc(SCCc2ccc(OC)cc2)[nH]c1=O | > 60.1 | 0.2 | 2.78 | 1.92 | 0.022 | > 20 | > 20 |  |
| Cc1c(Cc2c(F)cccc2F)nc(SCC#Cc2ccc([N+](=O)[O-])cc2)[nH]c1=O | > 58.6 | 40100 | > 58.6 | > 58.6 | 0.416 | > 20 | > 20 |  |
| CCc1c(Cc2c(Cl)cccc2Cl)nc(SCCc2ccc(OC)cc2)[nH]c1=O | > 11.1 | 1.3 | 3.85 | 6.81 | 0.07 | > 20 | > 20 |  |
| Cc1c(Cc2ccc(C#N)cc2)nc(SCc2ccc(C#N)cc2)[nH]c1=O | > 67.2 | > 67200 | > 67.2 | > 67.2 | > 20 | > 20 | > 20 |  |
| CC(=O)Oc1ccc(CSc2nc(Cc3c(F)cccc3F)c(C)c(=O)[nH]2)cc1 | > 60.1 | 22900 | > 60.1 | > 60.1 | 48 | > 20 | > 20 |  |
| Cc1c(Cc2c(Cl)cccc2Cl)nc(SC/C=C/c2ccc([N+](=O)[O-])cc2)[nH]c1=O | > 10.8 | > 10800 | > 10.8 | > 10.8 | 3.81 | > 20 | > 20 |  |
| COc1ccc(/C=C/CSc2nc(Cc3c(Cl)cccc3Cl)c(C)c(=O)[nH]2)cc1 | > 0.96 | 15 | > 0.96 | > 0.96 | 0.007 | 9 | > 20 |  |
| COC(=O)c1ccc(CSc2nc(Cc3c(F)cccc3F)c(C)c(=O)[nH]2)cc1 | > 34.1 | 142 | 1.35 | 11.2 | 0.5 | > 20 | > 20 | 6.9 |
| COc1ccc(COCCSc2nc(C(C)c3c(Cl)cccc3Cl)c(C)c(=O)[nH]2)cc1 (centres undefined) | 2.5 | 63 | 8.98 | 6.47 | 0.022 | 57.3 | > 20 |  |
| CCc1c(Cc2c(Cl)cccc2Cl)nc(SC/C=C/c2ccc(OC)cc2)[nH]c1=O | > 0.19 | 1.5 | > 0.19 | > 0.19 | 0.056 | > 20 | > 20 |  |
